Several values for one entry are separate records, joined by “and”; a condition that tells them apart may be missing. Equal values may be shown once.
Key:
Rattus norvegicus [1] = assay: Concentration of testosterone (T) and DHT in homogenate was determined by radio immunoassay. Values are presented of Four rats, at dose mg/kg, p.o. =10.; format: functional
In short: (§1)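 Rats dosed orally at 1–30 mg/kg, with controls at 0 mg/kg. Prostates removed 4 h later and homogenized. Testosterone and DHT in the homogenate measured by radioimmunoassay and expressed as % conversion of T to DHT. Mean ± SEM of four rats. Groups compared with the 0 mg/kg control by Dunnett test.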

Rattus norvegicus [2] = assay: Percent conversion of testosterone to dihydrotestosterone in prostate of rats at 0 mg/kg of compound given perorally; format: functional, Prostate gland; details: route oral; in short: as §1
Rattus norvegicus [3] = assay: Percent conversion of testosterone to dihydrotestosterone in prostate of rats at 10 mg/kg of compound given perorally; format: functional, Prostate gland; details: route oral; in short: as §1
Rattus norvegicus [4] = assay: Percent conversion of testosterone to dihydrotestosterone in prostate of rats at 30 mg/kg of compound given perorally; format: functional, Prostate gland; details: route oral; in short: as §1
Rattus norvegicus [5] = assay: Percent conversion of testosterone to dihydrotestosterone in prostate of rats at 3 mg/kg of compound given perorally; format: functional, Prostate gland; details: route oral; in short: as §1
[6] = Compound was tested in vitro for inhibitory activity against 5-alpha reductase isozyme homogenated from transfected Namalwa; format: functional
In short: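 Homogenate of Namalwa cells transfected to express human type 2 isozyme, 40 μg cellular protein per assay. Buffer 0.1 M Na2HPO4–citrate pH 5.5 with 0.3 μM [14C]testosterone and 2 mM NADPH, across a range of drug concentrations. IC50 given as mean ± SEM of three separate experiments.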

[7] = target: T1, 3-oxo-5-alpha-steroid 4-dehydrogenase 1 (Rattus norvegicus, UniProt P24008); assay: 5 alpha- reductase inhibitory activity; format: functional
T1 sequence (P24008 whole entry): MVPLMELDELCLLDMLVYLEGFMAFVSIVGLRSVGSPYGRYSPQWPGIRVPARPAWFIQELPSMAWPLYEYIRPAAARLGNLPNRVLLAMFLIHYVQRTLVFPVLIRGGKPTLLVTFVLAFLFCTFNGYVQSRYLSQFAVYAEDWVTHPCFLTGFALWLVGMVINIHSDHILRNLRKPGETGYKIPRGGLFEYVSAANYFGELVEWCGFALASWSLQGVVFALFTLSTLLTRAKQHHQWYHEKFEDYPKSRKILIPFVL

Rattus norvegicus [8] = assay: Percent conversion of testosterone to dihydrotestosterone in prostate of rats at 1 mg/kg of compound given perorally; format: functional, Prostate gland; details: route oral; in short: as §1
[9] = target: T2, 3-oxo-5-alpha-steroid 4-dehydrogenase 2 (Rattus norvegicus, UniProt P31214); assay: Compound was tested in vitro for inhibitory activity against type 2 5-alpha reductase Isozyme homogenated from rat epididymis; format: functional
T2 sequence (P31214 whole entry): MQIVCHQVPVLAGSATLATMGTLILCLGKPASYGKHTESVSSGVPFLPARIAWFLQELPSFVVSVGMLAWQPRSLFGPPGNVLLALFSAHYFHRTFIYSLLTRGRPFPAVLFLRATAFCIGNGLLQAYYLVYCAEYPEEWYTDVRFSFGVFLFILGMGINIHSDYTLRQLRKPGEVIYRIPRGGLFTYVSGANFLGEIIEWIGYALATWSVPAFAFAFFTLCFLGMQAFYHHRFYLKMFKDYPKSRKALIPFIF
In short: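 Epididymal particulates from male Wistar rats (200–300 g), pelleted at 100000g for 0.5 h. Compounds added in ethanol. Incubated 37 °C for 10 min, then stopped and extracted with ethyl acetate. Inhibition taken from [14C]DHT conversion versus a blank.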

[10] = target: T3, 3-oxo-5-alpha-steroid 4-dehydrogenase 1 (Rattus norvegicus) (UniProt P24008); assay: Inhibitory activity of compound towards 5-alpha reductase from rat =; details: 100 nM
T3 sequence (whole entry): T1 sequence (P24008 whole entry)

SMILES | Conversion (Rattus norvegicus [1]) [%] | Conversion (Rattus norvegicus [2]) | Conversion (Rattus norvegicus [3]) [%] | Conversion (Rattus norvegicus [4]) [%] | Conversion (Rattus norvegicus [5]) [%] | IC50 [6] [µM] | IC50 [7] [µM] | Conversion (Rattus norvegicus [8]) [%] | IC50 [9] [µM] | IC50 [10] [µM]
CCCC(CCC)n1ccc2cc(/C(=C/C(=O)Nc3ccccc3OCCCC(=O)O)CC)ccc21 | 84 | 96% | 84 | 73 | 87 | 0.341 |  |  |  | 
C/C(=C\C(=O)Nc1ccccc1OCCCC(=O)O)c1ccc2c(ccn2C(c2ccccc2)c2ccccc2)c1 |  |  |  |  |  |  | 0.0056 |  |  | 
CC(C)(C)NC(=O)[C@H]1CC[C@H]2[C@@H]3CC[C@H]4NC(=O)C=C[C@]4(C)[C@H]3CC[C@]12C [FINASTERIDE] |  | 84% | 50 | 39 | 49 | 0.00058 |  | 64 | 0.0021 | 0.01
CC/C(=C\C(=O)Nc1ccccc1OCCCC(=O)O)c1ccc2c(ccn2C(c2ccc(F)cc2)c2ccc(F)cc2)c1 |  | 94% | 70 | 50 | 76 | 0.357 |  |  |  | 
C/C(=C\C(=O)Nc1ccccc1OCCCC(=O)O)c1ccc2c(ccn2C(c2ccc(F)cc2)c2ccc(F)cc2)c1 |  | 98% and 93% | 85 | 62 |  | 0.215 |  |  |  | 
Cc1c(O[C@@H](C)c2ccc(CC(C)C)cc2)ccc(C(=O)Nc2ccccc2OCCCC(=O)O)c1C (racemic) |  | 91% | 56 | 54 | 88 | 0.0787 |  | 82 |  | 
CC/C(=C\C(=O)Nc1ccccc1OCCCC(=O)O)c1ccc2c(ccn2C(c2ccccc2)c2ccccc2)c1 |  |  |  |  |  |  | 0.0025 |  |  | 

— ChEMBL document CHEMBL1129602, “Indole derivatives as a new class of steroid 5 alpha-reductase inhibitors” (J Med Chem, 1996)
